A short description of data set [1]: melting temperature; fluorescence melt of hairpins on a sequencing array, two-state fit, raised by 9.35 °C to match UV melts. The note with it: sodium 0.088 M. A digest of the protocol:
(§1)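 In 50 mM Na-HEPES pH 8.0 containing 25 mM NaCl, hairpins from the library on a sequenced MiSeq flow cell were imaged for Cy3 fluorescence at 2.5 °C steps up to 60 °C, with Cy3 and quencher oligos annealed. After normalisation to pre-quench Cy3 and to control constructs, two-state fits with bootstrapping gave melting temperature and folding enthalpy. Four replicates were combined by inverse-variance weighting, and fitted temperatures were shifted up by 9.35 °C to match UV melts.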

Data set [2] is described as follows: folding enthalpy; higher = less favourable; fluorescence melt of hairpins on a sequencing array, two-state fit. The note with it: sodium 0.088 M. The essentials: as §1

For the sequence GGATACGAAAGTAATCC ((((((....))).))), in data set [1], the Tm is 44.6 °C. In addition, the folding enthalpy in data set [2] was -27 kcal/mol.
Take GGATACGCGAAAGCGTCC (((..(((....)))))): in data set [1], the Tm came out at 33 °C. Also, the folding enthalpy in data set [2] was -8.9 kcal/mol.
As to GGATACGGAAACGTATCC (((((((....))))))), the Tm in data set [1] was 64.2 °C. Also, in data set [2], the folding enthalpy was -40.9 kcal/mol.
The like results for GGATAGCGAAAGCTCTCC (((.(((....))).))) were, in that order, 45.4 °C and -30.9 kcal/mol.
In the case of GGATAGCGAAAGCTTCC (((.(((....)))))), the Tm in data set [1] came out at 48.1 °C. Further, in data set [2], the folding enthalpy was -19 kcal/mol.
For the sequence GGATATGAAAATATCC ((((((....)))))), in data set [1], the Tm is 50.9 °C. For the same sequence, the folding enthalpy in data set [2] was -31.6 kcal/mol.
In the same order, the values of GGATATTCGAAAGAATCC (((..(((....)))))) are 26.9 °C and -13.6 kcal/mol.
On to GGATCAGGAAACCGATCC (((((.(....).))))), for which, in data set [1], the Tm was found to be 46.4 °C. Further, the folding enthalpy in data set [2] is -39 kcal/mol.
In the case of GGATCCGAAAGGAATCC ((((((....))).))), the Tm in data set [1] worked out at 50.8 °C. Also, the folding enthalpy in data set [2] was -31.7 kcal/mol.
In the same order, the values of GGATCCGAAAGGACATCC ((((((....)))..))) are 37.2 °C and -17.6 kcal/mol.
The like results for GGATCCGAAAGGACCTCC ((((((....)))..))) were, in that order, 47.2 °C and -15.5 kcal/mol.
In the same order, the values of GGATCCGAAAGGATGTCC ((((((....)))..))) are 35.2 °C and -12.5 kcal/mol.
Turning to GGATCCGAAAGGATTCC ((((((....))).))), in data set [1], the Tm is 51.7 °C. Besides, the folding enthalpy in data set [2] is -30.2 kcal/mol.
For the sequence GGATCGAAAGATCC (((((....))))), the Tm in data set [1] turned out to be 65.3 °C. Moreover, the folding enthalpy in data set [2] was -29.6 kcal/mol.
The like results for GGATCGCGAAAGCGTCC (((.(((....)))))) were, in that order, 52.6 °C and -22.7 kcal/mol.
Regarding GGATCGGCGAAAGCCTCC (((..(((....)))))), the Tm in data set [1] was 28.4 °C. In addition, the folding enthalpy in data set [2] is -11.1 kcal/mol.
Take GGATCTGGAAACAGATCC (((((((....))))))): in data set [1], the Tm turned out to be 62.4 °C. Besides, the folding enthalpy in data set [2] is -47.9 kcal/mol.
In the same order, the values of GGATCTGGAAACAGATTC (.(((((....))))).) are 46.2 °C and -28.9 kcal/mol.
In the same order, the values of GGATGCGAAAGCAAGTCC ((((((....)))..))) are 35.5 °C and -13.7 kcal/mol.
In the same order, the values of GGATGCGAAAGCAATCC ((((((....))).))) are 57.9 °C and -27.8 kcal/mol.
For the sequence GGATGCGCGAAAGCGTCC (((..(((....)))))), the Tm in data set [1] turned out to be 41 °C. Further, the folding enthalpy in data set [2] was -12.3 kcal/mol.
With GGATGGCGAAAGCCGTCC (((.(((....))).))), in data set [1], the Tm was 68.8 °C. In data set [2], the folding enthalpy is -28.8 kcal/mol.
For the sequence GGATGGGGAAACCCACCC ((.((((....)))).)), in data set [1], the Tm worked out at 45.1 °C. Moreover, the folding enthalpy in data set [2] was -24.1 kcal/mol.
As for GGATGGGGAAACTCGTCC (((.(.(....).).))), the Tm in data set [1] was 38.5 °C. Further, the folding enthalpy in data set [2] was -25.2 kcal/mol.
In the same order, the values of GGATGTACGAAAGTATCC (((..(((....)))))) are 37.9 °C and -20.2 kcal/mol.
The like results for GGATGTCGAAAGACCTCC (((.(((....))).))) were, in that order, 46.5 °C and -29 kcal/mol.
Take GGATGTGGAAACACGTTC (.(.(((....))).).): the Tm in data set [1] is 35.8 °C. Moreover, the folding enthalpy in data set [2] was -21.3 kcal/mol.
As for GGATGTGGAAACGCATCC (((((.(....).))))), in data set [1], the Tm amounted to 52.2 °C. The folding enthalpy in data set [2] is -41.4 kcal/mol.
As for GGATGTGGAAACGTATCC ((((..(....)..)))), in data set [1], the Tm was found to be 35.1 °C. Moreover, in data set [2], the folding enthalpy is -22.3 kcal/mol.
In the same order, the values of GGATTAACGAAAGTTTCC (((..(((....)))))) are 28.2 °C and -19.4 kcal/mol.
In the same order, the values of GGATTACGAAAGTATCC (((.(((....)))))) are 42.3 °C and -22.2 kcal/mol.
In the same order, the values of GGATTAGGAAACCAATCC (((((.(....).))))) are 34.4 °C and -34 kcal/mol.
Consider GGATTAGGAAACTAATCC (((((((....))))))), for which the Tm in data set [1] came to 55 °C. Further, in data set [2], the folding enthalpy was -40.5 kcal/mol.
Turning to GGATTCACGAAAGTGTCC (((..(((....)))))), the Tm in data set [1] is 29.8 °C. The folding enthalpy in data set [2] was -12.5 kcal/mol.
Turning to GGATTCCGAAAGGATCC (((.(((....)))))), the Tm in data set [1] worked out at 49.6 °C. In addition, the folding enthalpy in data set [2] was -29.1 kcal/mol.
In the same order, the values of GGATTCGAAAGAAAATCC ((((((....)))..))) are 29.9 °C and -21.4 kcal/mol.
For the sequence GGATTCGGAAACGGATTC (.((.((....)).)).), the Tm in data set [1] worked out at 32.3 °C. The folding enthalpy in data set [2] was -16.7 kcal/mol.
The like results for GGATTGCGAAAGCAGTCC (((.(((....))).))) were, in that order, 60.2 °C and -38.5 kcal/mol.
In the same order, the values of GGATTGGGAAACCAATTC (.(((((....))))).) are 44.2 °C and -28 kcal/mol.
The like results for GGATTGGGAAACTAATCC (((((.(....).))))) were, in that order, 43.5 °C and -33.9 kcal/mol.
For GGATTGGGAAACTAGTCC (((.(.(....).).))), the Tm in data set [1] turned out to be 27.3 °C. For the same sequence, the folding enthalpy in data set [2] was -23.6 kcal/mol.
In the same order, the values of GGATTGGGAAACTGATCC ((((..(....)..)))) are 34.4 °C and -28.1 kcal/mol.
In the same order, the values of GGATTTCGAAAGAAGTCC (((.(((....))).))) are 49.3 °C and -36.2 kcal/mol.
The like results for GGCAAAGGAAACTTCGCC (((.(((....))).))) were, in that order, 41 °C and -29.7 kcal/mol.
Turning to GGCAAATCGAAAGATGCC (((..(((....)))))), the Tm in data set [1] was 47.6 °C. In addition, in data set [2], the folding enthalpy is -29.8 kcal/mol.
As for GGCAACCGAAAGGTCGCC (((.(((....))).))), the Tm in data set [1] was 58.9 °C. For the same sequence, the folding enthalpy in data set [2] was -37.3 kcal/mol.
As for GGCAACGAAAGTTAGGCC ((((((....)))..))), the Tm in data set [1] turned out to be 46.2 °C. Further, the folding enthalpy in data set [2] is -28.3 kcal/mol.
The like results for GGCAACGAAAGTTGGGCC ((((((....)))..))) were, in that order, 44.6 °C and -16.9 kcal/mol.
The like results for GGCAACGAAAGTTTGGCC ((((((....)))..))) were, in that order, 46.4 °C and -27.3 kcal/mol.
In the same order, the values of GGCAACGAAAGTTTTGCC ((((((....)))..))) are 44.9 °C and -26 kcal/mol.
As for GGCAAGAAATTGCC (((((....))))), the Tm in data set [1] was determined as 53 °C. The folding enthalpy in data set [2] was -33.2 kcal/mol.
The like results for GGCAAGCGAAAGCTCGCC (((.(((....))).))) were, in that order, 59.7 °C and -22.9 kcal/mol.
With GGCAAGGAAACTTGCC ((((((....)))))), the Tm in data set [1] amounted to 64.7 °C. Further, the folding enthalpy in data set [2] is -37 kcal/mol.
Turning to GGCAAGGGAAACCTCGCC (((.(((....))).))), the Tm in data set [1] was found to be 47.1 °C. Besides, the folding enthalpy in data set [2] was -32 kcal/mol.
In the same order, the values of GGCAAGGGAAACCTTACC ((.((((....)))).)) are 37.4 °C and -29.2 kcal/mol.
In the same order, the values of GGCAAGGGAAACCTTGCC (((((((....))))))) are 67.8 °C and -33.1 kcal/mol.
The like results for GGCAATACGAAAGTAGCC (((..(((....)))))) were, in that order, 44.4 °C and -17.9 kcal/mol.
GGCACACGAAAGTGGCC (((.(((....)))))): the Tm in data set [1] came to 62.2 °C. The folding enthalpy in data set [2] is -23.2 kcal/mol.
For the sequence GGCACAGGAAACCGTGCC (((((.(....).))))), in data set [1], the Tm was found to be 56.8 °C. Besides, the folding enthalpy in data set [2] is -43.9 kcal/mol.
Turning to GGCACCACGAAAGTGGCC (((..(((....)))))), in data set [1], the Tm is 38.1 °C. Moreover, the folding enthalpy in data set [2] was -11.6 kcal/mol.
Turning to GGCACCCCGAAAGGGGCC (((..(((....)))))), in data set [1], the Tm turned out to be 53.1 °C. In addition, the folding enthalpy in data set [2] is -12.9 kcal/mol.
GGCACCCGAAAGGGGCC (((.(((....)))))): the Tm in data set [1] is 67.1 °C. Besides, the folding enthalpy in data set [2] is -20.9 kcal/mol.
On to GGCACCGAAAGGTACGCC ((((((....)))..))), for which the Tm in data set [1] was 51.4 °C. Moreover, in data set [2], the folding enthalpy was -27.3 kcal/mol.
In the same order, the values of GGCACCGAAAGGTATGCC ((((((....)))..))) are 51.6 °C and -25.1 kcal/mol.
In the case of GGCACCGAAAGGTCAGCC ((((((....)))..))), the Tm in data set [1] came to 49.2 °C. Besides, in data set [2], the folding enthalpy is -24.2 kcal/mol.
Regarding GGCACCGGAAACGACGCC (((..((....))..))), the Tm in data set [1] was 42 °C. Besides, the folding enthalpy in data set [2] was -29.9 kcal/mol.
The like results for GGCACGGGAAACCGTACC ((.((((....)))).)) were, in that order, 48.4 °C and -34.4 kcal/mol.
The like results for GGCACTCGAAAGAGAGCC (((.(((....))).))) were, in that order, 59 °C and -46.2 kcal/mol.
With GGCACTGGAAACAATGCC ((((.((....)).)))), in data set [1], the Tm was found to be 42.7 °C. In data set [2], the folding enthalpy was -29.6 kcal/mol.
The like results for GGCACTGGAAACAGTACC ((.((((....)))).)) were, in that order, 43 °C and -33 kcal/mol.
Take GGCAGAACGAAAGTTGCC (((..(((....)))))): in data set [1], the Tm amounted to 50.9 °C. In addition, the folding enthalpy in data set [2] was -27.2 kcal/mol.
Take GGCAGAGGAAACCCTGCC (((((.(....).))))): the Tm in data set [1] came to 53.3 °C. In addition, the folding enthalpy in data set [2] is -37.8 kcal/mol.
For GGCAGAGGAAACTCTACC ((.((((....)))).)), the Tm in data set [1] was found to be 38.3 °C. The folding enthalpy in data set [2] is -23.8 kcal/mol.
